≈ marks a conversion by molar mass, not a printed value.

What all share (assay type): functional
For one assay, the species on record is Oryctolagus cuniculus. In words: Evaluation for antiviral activity in primary rabbit kidney cell culture. The conditions noted are these: read-out: Min cytotoxic concentration.
The species entered for assay [1] is Homo sapiens. Nature of the assay: Evaluation for its inhibitory effect on proliferation of human lymphoblast namalva cells. Particulars: read-out: ID50 (the source's name).
Another assay has as its system Human alphaherpesvirus 2. In words: Evaluation for antiviral activity against herpes simplex virus type 2 (strain G) in primary rabbit kidney cell culture. An outline of the steps:
(§1)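 Primary rabbit kidney cell cultures infected with virus; the endpoint is the compound concentration that reduces virus-induced cytopathogenicity by 50%.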

Assay [2] has as its system Vesicular stomatitis virus. Nature of the assay: Evaluation for antiviral activity against vesion stomatitis virus in primary rabbit kidney cell culture. An outline of the steps: as §1
In another assay the test system is Vaccinia virus. Nature of the assay: Evaluation for antiviral activity against vaccinia virus in primary rabbit kidney cell culture. The conditions noted are these: Orthopoxvirus vaccinia. An outline of the steps: as §1
The next assay concerns FM3A. Nature of the assay: Evaluation for its inhibitory effect on proliferation of murine mammary carcinoma (FM3A) cells. The conditions noted are these: Mus musculus, read-out: ID50 (the source's name).
Assay [3] is filed under the species Homo sapiens. In words: Evaluation for its inhibitory effect on proliferation of human lymphoblast Raji cells. The conditions noted are these: read-out: ID50 (the source's name).
Another assay deals with Human alphaherpesvirus 1. In words: Evaluation for antiviral activity against herpes simplex virus type 1 (strain KOS) in primary rabbit kidney cell culture. An outline of the steps: as §1
The test system of another assay is L1210. In words: Evaluation for its inhibitory effect on proliferation of murine leukemia L1210 cells. The conditions noted are these: Mus musculus, read-out: ID50 (the source's name).

As to `Cn1cc(NC(=O)c2nc(NC(=O)CNC(=N)N)cn2C)nc1C(=O)NCCC(=N)N.O=S(=O)(O)O`, the MCC in the assay listed under Oryctolagus cuniculus was greater than 400 µg/mL. The IC50 is 261 µg/mL in the assay filed under Homo sapiens [1], greater than 500 µg/mL in the assay with FM3A, 316 µg/mL in the assay listed under Homo sapiens [3] and 238 µg/mL with L1210. Also, the MIC against Human alphaherpesvirus 2 was greater than 400 µg/mL; in assay [2] it was greater than 400 µg/mL; in the assay on Vaccinia virus, 300 µg/mL; in the assay with Human alphaherpesvirus 1, greater than 400 µg/mL.

In the case of `Cn1cc(NC(=O)CNC(=N)N)cc1C(=O)Nc1cn(C)c(C(=O)NCCC(=N)N)n1.O=S(=O)(O)O`, the MCC in the assay listed under Oryctolagus cuniculus was determined as 200 µg/mL. The IC50 in the assay listed under Homo sapiens [1], in the assay with FM3A, in the assay filed under Homo sapiens [3] and with L1210 was greater than 100 µg/mL throughout. The MIC against Human alphaherpesvirus 2 was no less than 200 µg/mL; in assay [2], no less than 200 µg/mL; in the assay on Vaccinia virus, 40 µg/mL; in the assay on Human alphaherpesvirus 1, no less than 200 µg/mL.

Consider `Cl.Cn1cc(NC(=O)c2cc(N)cn2C)cc1C(=O)NCCC(=N)N`, for which the MCC in the assay listed under Oryctolagus cuniculus is 400 µg/mL. For the same molecule, the IC50 is 36 µg/mL in the assay listed under Homo sapiens [1], 327 µg/mL with FM3A, 43 µg/mL in the assay filed under Homo sapiens [3] and 276 µg/mL in the assay on L1210. Further, the MIC is 150 µg/mL in the assay on Human alphaherpesvirus 2, no less than 400 µg/mL in [2], 20 µg/mL against Vaccinia virus and 150 µg/mL against Human alphaherpesvirus 1.

For the molecule `Nc1ccnc2c1ncn2[C@@H]1C[C@H](CO)[C@@H](O)[C@H]1O`, the MCC in the assay listed under Oryctolagus cuniculus was greater than 400 µg/mL. Besides, the figures for the MIC in the assay on Human alphaherpesvirus 2, against Vaccinia virus and with Human alphaherpesvirus 1 were no less than 400 µg/mL, 0.3 µg/mL (≈ 1.14 µM) and 200 µg/mL (≈ 757 µM), respectively.

On to `Cl.Cl.Cn1cc(NC(=O)c2cc(NC(=O)c3cc(NC=O)cn3C)cn2C)cc1C(=O)NCCC(=N)N`, for which the MCC in the assay filed under Oryctolagus cuniculus was 200 µg/mL. Also, the IC50 in the assay filed under Homo sapiens [1] was determined as 22 µg/mL; in the assay with FM3A, 31 µg/mL; in the assay filed under Homo sapiens [3] it was 24 µg/mL; in the assay with L1210 it was 27 µg/mL. The MIC in the assay on Human alphaherpesvirus 2 was 70 µg/mL; in [2], no less than 200 µg/mL; against Vaccinia virus, 0.2 µg/mL; in the assay on Human alphaherpesvirus 1, 70 µg/mL.

As for `Cn1cc(NC(=O)c2cc(NC(=O)C[N+](C)(C)C)cn2C)cc1C(=O)NCCC(=N)N.[Cl-]`, the MCC in the assay listed under Oryctolagus cuniculus is no less than 400 µg/mL. The MIC against Human alphaherpesvirus 2 was greater than 200 µg/mL; in assay [2], greater than 400 µg/mL; in the assay with Vaccinia virus it was 20 µg/mL; with Human alphaherpesvirus 1 it was greater than 200 µg/mL. Further, the IC50 was greater than 1000 µg/mL in the assay with FM3A, 504 µg/mL in the assay filed under Homo sapiens [3] and 543 µg/mL in the assay with L1210.

With `CC[N+](CC)(CC)CC(=O)Nc1cc(C(=O)Nc2cc(C(=O)NCCC(=N)N)n(C)c2)n(C)c1.[Cl-]`, the MCC in the assay listed under Oryctolagus cuniculus was greater than 400 µg/mL. The IC50 in the assay listed under Homo sapiens [1] is 180 µg/mL; in the assay with FM3A, 334 µg/mL; in the assay filed under Homo sapiens [3], 252 µg/mL; with L1210, 222 µg/mL. Also, the MIC is 300 µg/mL against Human alphaherpesvirus 2, greater than 400 µg/mL in assay [2], 300 µg/mL in the assay with Vaccinia virus and 300 µg/mL with Human alphaherpesvirus 1.

For `Cl.Cn1cc(NC(=O)c2nc(NC(=O)c3nc(NC(=O)CNC(=N)N)cn3C)cn2C)nc1C(=O)NCCC(=N)N`, the MCC in the assay filed under Oryctolagus cuniculus stood at 100 µg/mL. The IC50 in the assay filed under Homo sapiens [1] turned out to be 100 µg/mL; in the assay on FM3A, 46 µg/mL; in the assay listed under Homo sapiens [3], 52 µg/mL; in the assay on L1210, 42 µg/mL. Further, the MIC (in the assay on Human alphaherpesvirus 2; in [2]; in the assay with Vaccinia virus; in the assay on Human alphaherpesvirus 1) was no less than 100 µg/mL each time.

With `Cl.Cn1cc(NC(=O)c2nc(NC(=O)CNC(=N)N)cn2C)cc1C(=O)NCCC(=N)N`, in the assay filed under Oryctolagus cuniculus, the MCC was greater than 400 µg/mL. For the same molecule, the IC50 in the assay filed under Homo sapiens [1], with FM3A, in the assay listed under Homo sapiens [3] and with L1210 was greater than 100 µg/mL in each case. For the same molecule, the MIC is greater than 400 µg/mL with Human alphaherpesvirus 2, greater than 400 µg/mL in assay [2], 40 µg/mL against Vaccinia virus and greater than 400 µg/mL in the assay with Human alphaherpesvirus 1.

On to `Nc1ncnc2c1ncn2C[C@H](O)CO` [(S)-DHPA], for which the MCC in the assay listed under Oryctolagus cuniculus was greater than 400 µg/mL. For the same molecule, the MIC is greater than 400 µg/mL against Human alphaherpesvirus 2, 20 µg/mL (≈ 95.6 µM) in [2], 70 µg/mL (≈ 335 µM) against Vaccinia virus and greater than 400 µg/mL with Human alphaherpesvirus 1.

Consider `Cl.Cn1cc(NC(=O)c2cc(NC(=O)c3cc(N)cn3C)cn2C)cc1C(=O)NCCC(=N)N` [DEFORMYLDISTAMYCIN], for which, in the assay listed under Oryctolagus cuniculus, the MCC was determined as 100 µg/mL. The IC50 in the assay filed under Homo sapiens [1] came out at 29 µg/mL; in the assay with FM3A, 454 µg/mL; in the assay listed under Homo sapiens [3] it was 32 µg/mL; with L1210 it was 174 µg/mL. For the same molecule, the MIC against Human alphaherpesvirus 2 was no less than 100 µg/mL; in [2], no less than 100 µg/mL; in the assay with Vaccinia virus, 7 µg/mL; in the assay on Human alphaherpesvirus 1 it was no less than 100 µg/mL.

Take `Cl.Cn1cc(NC(=O)c2cc(NC(=O)CNC(=N)N)cn2C)cc1C(=O)NCCC(=N)N` [NETROPSIN CHLORIDE]: the MCC in the assay listed under Oryctolagus cuniculus is 40 µg/mL. Also, the IC50 in the assay filed under Homo sapiens [1] is 103 µg/mL; in the assay with FM3A, 321 µg/mL; in the assay listed under Homo sapiens [3] it was 139 µg/mL; with L1210, 245 µg/mL. Further, the MIC is no less than 40 µg/mL against Human alphaherpesvirus 2, no less than 40 µg/mL in [2], 2 µg/mL in the assay on Vaccinia virus and no less than 40 µg/mL with Human alphaherpesvirus 1.

On to `NC(=O)c1ncn([C@@H]2O[C@H](CO)[C@@H](O)[C@H]2O)n1` [RIBAVIRIN], for which the MCC in the assay listed under Oryctolagus cuniculus is greater than 400 µg/mL. Moreover, the MIC with Human alphaherpesvirus 2 was greater than 400 µg/mL; in assay [2] it was 200 µg/mL (≈ 819 µM); against Vaccinia virus it was 30 µg/mL (≈ 123 µM); in the assay on Human alphaherpesvirus 1, greater than 400 µg/mL.

As to `Nc1ncnc2c1ccn2[C@@H]1O[C@H](CO)[C@@H](O)[C@H]1O` [TUBERCIDIN], the MCC in the assay filed under Oryctolagus cuniculus stood at 0.4 µg/mL. Moreover, the MIC was no less than 0.4 µg/mL in the assay on Human alphaherpesvirus 2, 0.07 µg/mL (≈ 0.263 µM) with Vaccinia virus and no less than 0.4 µg/mL with Human alphaherpesvirus 1.

For the origin of these results see ChEMBL document CHEMBL1123547, “Structure-activity relationship of novel oligopeptide antiviral and antitumor agents related to netropsin and distamycin” (1986).
